Experimental data published in ChEMBL document CHEMBL1649165, “Activity profile in vitro of micafungin against Spanish clinical isolates of common and emerging species of yeasts and molds” (2009).

What was measured:
Format in all cases: functional
Scedosporium apiospermum = assay: Antimicrobial activity against Scedosporium apiospermum by broth microdilution method
Procedure, shortened: (§1)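 Filamentous fungus clinical isolates tested by the AFST-EUCAST reference broth microdilution method for moulds. For echinocandins, the endpoint was the minimum effective concentration: the lowest drug concentration giving aberrant hyphal growth, read with an inverted microscope.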

Lecythophora hoffmannii = assay: Antimicrobial activity against Lecythophora hoffmannii by broth microdilution method; conditions: Coniochaeta hoffmannii; procedure, shortened: as §1
Fusarium verticillioides = assay: Antimicrobial activity against Fusarium verticillioides by broth microdilution method; procedure, shortened: as §1
Fusarium proliferatum = assay: Antimicrobial activity against Fusarium proliferatum by broth microdilution method
Procedure, shortened: (§2)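 Clinical mould isolates, tested by broth microdilution using the AFST-EUCAST reference method for filamentous fungi. For echinocandins, the endpoint was the minimum effective concentration: the lowest drug concentration giving aberrant hyphal growth, read with an inverted microscope.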

Candida metapsilosis = assay: Antimicrobial activity against Candida metapsilosis by broth microdilution method; conditions: Lodderomyces metapsilosis
Procedure, shortened: (§3)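 Clinical isolates from human patients, tested by broth microdilution using the AFST-EUCAST reference procedure for fermentative yeasts. The MIC was read per that reference method.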

Wickerhamomyces anomalus = assay: Antimicrobial activity against Candida pelliculosa by broth microdilution method; conditions: Hansenula anomala; procedure, shortened: as §3
Yarrowia lipolytica = assay: Antimicrobial activity against Yarrowia lipolytica by broth microdilution method
[1] = system: Scopulariopsis brevicaulis; assay: Antimicrobial activity against Scopulariopsis brevicaulis by broth microdilution method; procedure, shortened: as §1
Exophiala dermatitidis = assay: Antimicrobial activity against Exophiala dermatitidis by broth microdilution method
Trichosporon = assay: Antimicrobial activity against Trichosporon spp. by broth microdilution method
Procedure, shortened: (§4)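 Nonfermentative yeast clinical isolates (Rhodotorula, Trichosporon) tested by broth microdilution. The EUCAST yeast recommendations were followed strictly, with one minor modification to improve growth. MIC was read as the endpoint.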

Mucor = assay: Antimicrobial activity against Mucor spp.by broth microdilution method; procedure, shortened: as §1
Paecilomyces lilacinus = assay: Antimicrobial activity against Paecilomyces lilacinus by broth microdilution method; conditions: Purpureocillium lilacinum; procedure, shortened: as §1
Kluyveromyces marxianus = assay: Antimicrobial activity against Candida kefyr by broth microdilution method; procedure, shortened: as §3
Rhizomucor = assay: Antimicrobial activity against Rhizomucor spp.by broth microdilution method; procedure, shortened: as §1
Aureobasidium pullulans = assay: Antimicrobial activity against Aureobasidium pullulans by broth microdilution method
Aspergillus sydowii = assay: Antimicrobial activity against Aspergillus sydowii by broth microdilution method; procedure, shortened: as §2
Trichosporon domesticum = assay: Antimicrobial activity against Trichosporon mycotoxinivorans by broth microdilution method; conditions: Apiotrichum domesticum
Procedure, shortened: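 Spanish human clinical isolates were tested as nonfermentative yeasts by broth microdilution. The method strictly followed the EUCAST recommendations, with a minor modification to improve growth, and the read-out was the MIC.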

Aspergillus terreus = assay: Antimicrobial activity against Aspergillus terreus by broth microdilution method; procedure, shortened: as §2
[Candida] intermedia = Antimicrobial activity against Candida intermedia by broth microdilution method; conditions: Sungouiella intermedia; procedure, shortened: as §3
Aspergillus glaucus = assay: Antimicrobial activity against Aspergillus glaucus by broth microdilution method; procedure, shortened: as §2
Aspergillus niger = assay: Antimicrobial activity against Aspergillus niger by broth microdilution method; procedure, shortened: as §2
Aspergillus nidulans = assay: Antimicrobial activity against Aspergillus nidulans by broth microdilution method; procedure, shortened: as §2
Candida albicans = assay: Antimicrobial activity against Candida albicans by broth microdilution method; procedure, shortened: as §3
Candida tropicalis = assay: Antimicrobial activity against Candida tropicalis by broth microdilution method; procedure, shortened: as §3
Penicillium = assay: Antimicrobial activity against Penicillium spp. by broth microdilution method; procedure, shortened: as §1
Trichosporon dermatis = assay: Antimicrobial activity against Trichosporon dermatis by broth microdilution method; conditions: Cutaneotrichosporon dermatis; procedure, shortened: as §4
Aspergillus flavus = assay: Antimicrobial activity against Aspergillus flavus by broth microdilution method; procedure, shortened: as §2
Saksenaea vasiformis = assay: Antimicrobial activity against Saksenaea vasiformis by broth microdilution method; procedure, shortened: as §1
Rhodotorula glutinis = assay: Antimicrobial activity against Rhodotorula glutinis by broth microdilution method; procedure, shortened: as §4
Aspergillus ochraceus = assay: Antimicrobial activity against Aspergillus ochraceus by broth microdilution method; procedure, shortened: as §2
Saccharomyces cerevisiae = assay: Antimicrobial activity against Saccharomyces cerevisiae by broth microdilution method
Trichoderma = assay: Antimicrobial activity against Trichoderma spp. by broth microdilution method; procedure, shortened: as §1
Pichia norvegensis = assay: Antimicrobial activity against Candida norvegensis by broth microdilution method; procedure, shortened: as §3
Alternaria alternata = assay: Antimicrobial activity against Alternaria alternata by broth microdilution method; procedure, shortened: as §2
Beauveria bassiana = assay: Antimicrobial activity against Beauveria bassiana by broth microdilution method; procedure, shortened: as §2
Hortaea werneckii = assay: Antimicrobial activity against Hortaea werneckii by broth microdilution method
Phialemonium curvatum = assay: Antimicrobial activity against Phialemonium curvatum by broth microdilution method; conditions: Thyridium curvatum; procedure, shortened: as §1
Fusarium oxysporum = assay: Antimicrobial activity against Fusarium oxysporum by broth microdilution method; procedure, shortened: as §2
[2] = Antimicrobial activity against Rhizopus microsporus by broth microdilution method; procedure, shortened: as §1
Nakaseomyces glabratus = assay: Antimicrobial activity against Candida glabrata by broth microdilution method; procedure, shortened: as §3
Aspergillus versicolor = assay: Antimicrobial activity against Aspergillus versicolor by broth microdilution method; procedure, shortened: as §2
Lewia infectoria = assay: Antimicrobial activity against Alternaria infectoria by broth microdilution method; procedure, shortened: as §2
[Candida] zeylanoides = Antimicrobial activity against Candida zeylanoides by broth microdilution method; conditions: Dujonia zeylanoides; procedure, shortened: as §3
Fennellia nivea = assay: Antimicrobial activity against Aspergillus niveus by broth microdilution method; procedure, shortened: as §2
Rhodotorula mucilaginosa = assay: Antimicrobial activity against Rhodotorula mucilaginosa by broth microdilution method; procedure, shortened: as §4

C[C@@H]1[C@H](O)[C@@H](C)/C=C/C=C/C=C/C=C/C=C/C=C/C=C/[C@H](O[C@@H]2O[C@H](C)[C@@H](O)[C@H](N)[C@@H]2O)C[C@@H]2O[C@](O)(C[C@@H](O)C[C@@H](O)[C@H](O)CC[C@@H](O)C[C@@H](O)CC(=O)O[C@H]1C)C[C@H](O)[C@H]2C(=O)O [AMPHOTERICIN B]
2 µg/mL: MIC50 (Fusarium verticillioides) | MIC50 (Fusarium proliferatum) | MIC50 (Rhizomucor) | MIC90 (Aspergillus sydowii) | MIC90 (Penicillium) | MIC90 (Aspergillus flavus) | MIC50 (Saksenaea vasiformis) | MIC90 (Fusarium oxysporum) | MIC50 [2] | MIC90 (Aspergillus versicolor)
1 µg/mL: MIC90 (Lecythophora hoffmannii) | MIC90 (Candida metapsilosis) | MIC90 (Wickerhamomyces anomalus) | MIC90 (Exophiala dermatitidis) | MIC90 (Mucor) | MIC90 (Aureobasidium pullulans) | MIC50 (Aspergillus sydowii) | MIC50 (Aspergillus terreus) | MIC90 ([Candida] intermedia) | MIC50 (Aspergillus nidulans) | MIC50 (Aspergillus flavus) | MIC90 (Pichia norvegensis) | MIC90 (Hortaea werneckii) | MIC50 (Fusarium oxysporum) | MIC50 (Aspergillus versicolor) | MIC90 ([Candida] zeylanoides)
0.12 µg/mL: MIC50 (Candida metapsilosis) | MIC50 (Wickerhamomyces anomalus) | MIC50 (Mucor) | MIC50 ([Candida] intermedia) | MIC90 (Candida albicans) | MIC50 (Candida tropicalis) | MIC50 (Saccharomyces cerevisiae) | MIC50 (Pichia norvegensis) | MIC50 (Nakaseomyces glabratus) | MIC50 ([Candida] zeylanoides) | MIC50 (Rhodotorula mucilaginosa)
> 16 µg/mL: MIC90 (Scedosporium apiospermum) | MIC90 [1] | MIC50 (Paecilomyces lilacinus) | MIC90 (Paecilomyces lilacinus) | MIC90 (Rhizomucor) | MIC90 (Aspergillus glaucus) | MIC90 (Saksenaea vasiformis) | MIC90 (Aspergillus ochraceus) | MIC90 (Trichoderma) | MIC90 (Alternaria alternata) | MIC90 (Beauveria bassiana) | MIC90 (Phialemonium curvatum) | MIC90 [2] | MIC90 (Lewia infectoria) | MIC90 (Fennellia nivea)
4 µg/mL: MIC50 (Scedosporium apiospermum) | MIC90 (Fusarium verticillioides) | MIC90 (Fusarium proliferatum) | MIC90 (Aspergillus terreus) | MIC90 (Aspergillus nidulans)
0.25 µg/mL: MIC50 (Lecythophora hoffmannii) | MIC50 (Exophiala dermatitidis) | MIC50 (Kluyveromyces marxianus) | MIC50 (Aureobasidium pullulans) | MIC50 (Aspergillus niger) | MIC90 (Aspergillus niger) | MIC90 (Candida tropicalis) | MIC90 (Saccharomyces cerevisiae) | MIC50 (Hortaea werneckii) | MIC90 (Nakaseomyces glabratus)
0.06 µg/mL: MIC50 (Candida albicans) | MIC50 (Lewia infectoria)
8 µg/mL: MIC90 (Trichosporon) | MIC90 (Trichosporon domesticum) | MIC90 (Trichosporon dermatis) | MIC90 (Rhodotorula glutinis)
0.5 µg/mL: MIC50 (Yarrowia lipolytica) | MIC90 (Yarrowia lipolytica) | MIC50 [1] | MIC50 (Trichosporon) | MIC90 (Kluyveromyces marxianus) | MIC50 (Trichosporon domesticum) | MIC50 (Aspergillus glaucus) | MIC50 (Penicillium) | MIC50 (Trichosporon dermatis) | MIC50 (Rhodotorula glutinis) | MIC50 (Aspergillus ochraceus) | MIC50 (Trichoderma) | MIC50 (Alternaria alternata) | MIC50 (Beauveria bassiana) | MIC50 (Phialemonium curvatum) | MIC50 (Fennellia nivea) | MIC90 (Rhodotorula mucilaginosa)
